Screening data (PubChem BioAssay)
Mcl-1 Bim block: disrupts Bim peptide binding to human Mcl-1. AID 1009. Bead-based flow cytometry, Bim peptide-Mcl-1 binding. actives 0.1% (n = 190,000). inhibition, % at 10 µM. Q07820; in the data active means inhibition above about 40%
Target sequence (Q07820 whole entry, looked up): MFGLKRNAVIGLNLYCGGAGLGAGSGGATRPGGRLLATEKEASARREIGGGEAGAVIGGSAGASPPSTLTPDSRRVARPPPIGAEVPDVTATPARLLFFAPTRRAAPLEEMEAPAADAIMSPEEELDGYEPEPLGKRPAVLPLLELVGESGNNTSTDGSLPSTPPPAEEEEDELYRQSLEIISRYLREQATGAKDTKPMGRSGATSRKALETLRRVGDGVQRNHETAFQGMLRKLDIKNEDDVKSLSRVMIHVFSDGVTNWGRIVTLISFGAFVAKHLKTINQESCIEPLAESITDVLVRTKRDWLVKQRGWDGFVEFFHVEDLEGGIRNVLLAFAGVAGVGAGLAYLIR
Mcl1-Bid inh: disrupts binding of human Mcl-1 to Bid peptide; Q07820; TR-FRET Mcl-1/Bid-Dy647 peptide binding, 1536-well; inhibition, % at 21.7 µM; actives 0.97% (n = 220,000);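 active means compounds that cut the binding signal by more than half at the single screening dose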;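 further: His-tagged Mcl-1 with europium anti-His antibody binding Bid BH3 peptide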
MCL1-BIM inh: inhibitors of human MCL1 binding to BIM-BH3 peptide; actives 0.68% (n = 320,000); inhibition, % at 10.9 µM; Q07820; GST-MCL1 / FITC-Bim-BH3 fluorescence polarization;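 active means inhibition above the mean inhibition of all tested compounds plus 3 SD, set per campaign, cut at about 40% in these data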;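 further: higher means more loss of mP so more displacement of Bim peptide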
T cell modulator: modulates CD8 T cell binding to vesicles; 2C CD8+ T cell-vesicle binding, flow cytometry; hits give low values; response (vesicle binding), % at 7 µM; actives 0.068% (n = 330,000); AID 2052;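 active means response, share of CD8 T cells binding vesicles, and their 90th percentile fluorescence all below set limits, cut at about 80% in these data, passing the limit was not always enough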;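 further: values below 100% mean blocked vesicle binding to the CD8+ T cells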
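Assay system: 2C TCR transgenic mouse naive CD8+ T cells, MACS-purified | Read-out: CD8+ gate FL2 mean fluorescence as % of same-row positive control | Signal: High-throughput flow cytometry with anti-B7-1 and anti-CD8 staining | Timing: Binding step 1.5 h, 37 °C, antibody labelling 20 min, ice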
DSG3 Ab inh: human desmoglein-3 autoantibody binding inhibition | P32926 | DSG3-coupled beads, scFv-anti-DSG3-GFP binding, flow cytometry; hits give low values | binding (percent of control), % at 10 µM | actives 0.48% (n = 310,000) | AID 588358;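 active means binding more than 3 SD below its plate's average and above zero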;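 further: hits lower antibody fragment binding to DSG3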
Mcl1-Noxa inh: disrupts binding of human Mcl-1 to Noxa peptide. Q07820. actives 1.5% (n = 220,000). TR-FRET Mcl-1/Noxa peptide binding, 2 h. inhibition, % at 21.7 µM. AID 1022;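 active means compounds that cut the protein-peptide binding signal by more than 50% relative to plate controls in a single-dose test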;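 further: His-tagged Mcl-1 with rhodamine Noxa BH3 peptide and terbium anti-His antibody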
Hits are given with their value; - = inactive; . = no result given. Rows were chosen to be rich in hits. Some 2.3% of all compounds tested hit in one or more screens of this group.

SMILES | Mcl-1 Bim block | Mcl1-Bid inh | MCL1-BIM inh | T cell modulator | DSG3 Ab inh | Mcl1-Noxa inh
COc1cccc2c1-c1c(O)cccc1C2=O | . | . | - | - | - | .
CC(=O)OC[C@]12CC[C@H]3[C@@](C)(CC[C@H]4C(C)(C)CCC[C@]34C)[C@@H]1C[C@H](C1=CC(=O)O[C@H]1OC(C)=O)O2 | . | . | . | - | . | .
NC1=NC(=O)/C(=C/c2cn(CCC(=O)O)nc2-c2ccc(Cl)cc2)S1 | - | - | - | - | - | 72.5
COc1ccc(C(=O)CCC(=O)N2CCN(c3ccccc3)CC2)cc1 | . | . | - | - | - | .
CC(C)=CCc1c(O)ccc2c1OC(c1ccc(O)c(O)c1)CC2=O (centres undefined) | - | - | - | - | . | -
CC(C)(C)OC(=O)N(Cc1ccccc1)Cc1ccccc1OCc1cccc(NC(=O)c2ccccc2)c1 | . | . | . | . | - | .
CCOc1cccc(/C=C2/NC(=O)N(CC(=O)Nc3cccc(C)c3)C2=O)c1O | - | - | - | - | - | -
CC(=O)c1cccc(S(=O)(=O)N2CCn3cccc3C2C)c1 (centres undefined) | . | . | 40.1 | - | - | .
O=C(CSc1nnc(-c2ccccc2F)o1)Nc1ccc(N2CCOCC2)cc1 | . | . | - | - | - | .
c1ccc(Nc2cccc(Nc3ccccc3)c2)cc1 | - | - | - | - | - | 88
CN(C)c1ccc(NC(=O)/C=C/c2ccccc2Cl)cc1 | - | - | - | - | - | 77
CCCCCC(=O)N1C[C@@H](O)[C@H](n2cc(-c3ccc(F)cc3)nn2)C[C@@H]1c1ccc(OC)cc1 | . | . | . | . | 79 | .
Cc1cnc(NS(=O)(=O)c2ccccc2)c(C)n1 | . | . | - | - | 66.3 | .
Cc1cc(C(=O)NCC(=O)OCC(=O)NCC2CCCO2)ccc1[N+](=O)[O-] (centres undefined) | . | . | - | - | 50.0 | .
O=c1n(S(=O)(=O)c2cccc3cccnc23)c2ccccc2n1S(=O)(=O)c1cccc2cccnc12 | - | 91 | - | - | - | -
Cn1c(/N=C/c2c(O)ccc3ccccc23)nc2ccccc21 | - | 56.5 | - | - | - | -
CN(CC(=O)Nc1ccc(C#N)cc1)Cc1ccc(Cl)c(Cl)c1 | - | - | - | - | - | -
COc1ccc(N2Cc3ccc(C(=O)N/N=C\c4ccc(O)cc4O)cc3C2)cc1 | . | . | - | - | . | .
COc1cc(/C=C2\SC(=S)N(CC(=O)Nc3cccnc3)C2=O)cc(OC)c1OC | - | - | - | - | - | -
O=C(NC1CCC(O)CC1)c1cc(-c2ccco2)nc2ccccc12 (centres undefined) | - | - | - | - | - | 55
N#Cc1c(=O)c2nc(NCCCO)ncc2n2c(=O)c3ccccc3[nH]c12 | - | - | - | - | - | -
Cc1ccc(NC(=O)CSc2nnc(-c3ccco3)c(-c3ccco3)n2)cc1 | - | - | - | - | - | 90.2
CCCCC(=O)Nc1ncc(S(=O)(=O)c2ccc([N+](=O)[O-])cc2)s1 | . | . | - | - | - | .
CS(=O)(=O)N(CC(=O)N1CCN(Cc2ccccc2)CC1)c1ccccc1Br | . | . | - | - | - | .
O=C1NC(=S)S/C1=C/c1ccc(OC(=O)c2ccco2)cc1 | . | . | - | - | - | .
SMILES | Mcl-1 Bim block | Mcl1-Bid inh | MCL1-BIM inh | T cell modulator | DSG3 Ab inh | Mcl1-Noxa inh
NC(=O)c1ccsc1NC(=O)COC(=O)c1ccc(Cl)nc1 | . | . | - | - | 58.8 | .
CC(=O)Nc1ccc(C2=NNC(=NCC3CCCO3)SC2)cc1 (centres undefined) | - | - | - | - | - | 61
CCCCNC(=O)CCc1c(C)nc2nc(-c3cc(OC)cc(OC)c3)nn2c1C | - | - | - | - | -1.6 | -
Cc1ccc(-c2nnc(SCC(=O)Nc3sc(C)c(C)c3C#N)n2C)cc1 | - | - | - | - | - | -
Cc1ccc(-n2c(SCC(=O)N(C)C3CCS(=O)(=O)C3)nc3ccccc3c2=O)c(C)c1 (centres undefined) | . | . | . | - | . | .
CCOc1cc(C(=O)Nc2cc3c(cc2N2CCOCC2)n(C)c(=O)n3C)cc(OCC)c1OCC | . | . | - | - | - | .
Cc1ncsc1CCOC(=O)c1cccnc1 | - | 54 | - | - | - | -
COc1ccc2cc3cc(C(=O)NCc4ccco4)oc3nc2c1 | - | - | - | - | . | -
CCn1c(=O)c(C(C)=O)c(O)c2ccccc21 | - | - | - | - | - | -
